How the values were obtained:
[1] = target: Sodium-dependent dopamine transporter (Homo sapiens, UniProt Q01959); test: Displacement of [125I]RTI-55 from human DAT receptor expressed in canine kidney cells; format: cell-based
How it was run: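 Competition binding against [¹²⁵I]RTI-55 in canine kidney cells stably transfected with human DAT. Ki in nM, geometric mean ± SD of at least three separate experiments, each run in triplicate.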

Homo sapiens [2] = species on record: Homo sapiens; test: Selectivity for human NET over human SERT
How it was run: (§1)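 Competition binding in stably transfected cells expressing human transporters: NET vs [3H]nisoxetine and SERT vs [3H]citalopram in HEK-293 cells; DAT vs [125I]RTI-55 in canine kidney cells. Ki as geometric mean of at least three experiments in triplicate; selectivity as ratio of SERT or DAT Ki to NET Ki.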

[3] = Lipophilicity, log P at pH 7.4; format: physicochemical; conditions: buffer
How it was run: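 Radiotracer (~5–10 μCi) in 2 mL 1-octanol plus 2 mL 0.02 M sodium phosphate buffer, pH 7.4. Vortexed 10 min at room temperature, centrifuged 5 min. 0.5 mL of each layer gamma-counted and decay corrected. log P = log(octanol counts/buffer counts), done three times and averaged.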

Homo sapiens [4] = species on record: Homo sapiens; test: Selectivity for human NET over human DAT; how it was run: as §1
[5] = target: Sodium-dependent serotonin transporter (Homo sapiens, UniProt P31645); test: Displacement of [3H]citalopram from human SERT receptor expressed in HEK293 cells; format: cell-based
Chain of Sodium-dependent serotonin transporter (P31645 whole entry): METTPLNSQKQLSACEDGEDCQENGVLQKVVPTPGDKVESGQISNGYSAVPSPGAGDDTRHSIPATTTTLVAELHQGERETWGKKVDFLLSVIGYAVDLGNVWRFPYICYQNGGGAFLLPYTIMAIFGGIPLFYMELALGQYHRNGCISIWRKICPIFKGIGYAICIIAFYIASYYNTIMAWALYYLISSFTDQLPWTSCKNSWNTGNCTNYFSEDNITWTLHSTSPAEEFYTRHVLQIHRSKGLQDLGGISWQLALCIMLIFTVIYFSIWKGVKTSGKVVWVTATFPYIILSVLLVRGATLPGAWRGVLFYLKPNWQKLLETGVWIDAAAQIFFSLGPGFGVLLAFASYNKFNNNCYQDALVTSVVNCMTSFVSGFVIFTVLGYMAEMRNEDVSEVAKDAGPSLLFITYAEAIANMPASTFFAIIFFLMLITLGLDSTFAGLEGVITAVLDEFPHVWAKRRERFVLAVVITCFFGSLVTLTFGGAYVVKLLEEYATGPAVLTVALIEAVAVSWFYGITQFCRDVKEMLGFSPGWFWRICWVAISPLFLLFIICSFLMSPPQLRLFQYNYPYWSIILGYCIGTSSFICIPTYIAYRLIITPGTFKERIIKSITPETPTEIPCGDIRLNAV
How it was run: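 Competition binding against [³H]citalopram in HEK-293 cells stably transfected with human SERT. Ki in nM, geometric mean ± SD of at least three separate experiments, each run in triplicate.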

[6] = target: Sodium-dependent noradrenaline transporter (Homo sapiens, UniProt P23975); test: Displacement of [3H]nisoxetine from human NET receptor expressed in HEK293 cells; format: cell-based
Chain of Sodium-dependent noradrenaline transporter (P23975 whole entry): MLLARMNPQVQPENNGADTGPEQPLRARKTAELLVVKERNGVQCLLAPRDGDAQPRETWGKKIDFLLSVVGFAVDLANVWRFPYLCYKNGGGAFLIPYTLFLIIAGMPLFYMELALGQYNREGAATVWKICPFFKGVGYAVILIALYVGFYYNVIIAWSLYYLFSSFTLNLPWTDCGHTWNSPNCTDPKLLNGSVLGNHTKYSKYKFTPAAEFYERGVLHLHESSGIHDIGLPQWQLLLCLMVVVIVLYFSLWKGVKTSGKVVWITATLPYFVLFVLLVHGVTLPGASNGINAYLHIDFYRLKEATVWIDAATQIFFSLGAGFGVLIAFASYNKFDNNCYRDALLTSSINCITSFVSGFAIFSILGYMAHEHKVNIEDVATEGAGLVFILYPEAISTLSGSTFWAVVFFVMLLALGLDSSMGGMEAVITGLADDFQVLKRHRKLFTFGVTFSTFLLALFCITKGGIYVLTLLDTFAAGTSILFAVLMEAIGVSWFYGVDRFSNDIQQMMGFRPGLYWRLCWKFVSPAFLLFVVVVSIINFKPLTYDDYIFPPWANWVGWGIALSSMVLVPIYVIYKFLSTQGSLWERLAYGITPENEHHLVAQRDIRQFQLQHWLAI

Chain of Sodium-dependent dopamine transporter (Q01959 whole entry): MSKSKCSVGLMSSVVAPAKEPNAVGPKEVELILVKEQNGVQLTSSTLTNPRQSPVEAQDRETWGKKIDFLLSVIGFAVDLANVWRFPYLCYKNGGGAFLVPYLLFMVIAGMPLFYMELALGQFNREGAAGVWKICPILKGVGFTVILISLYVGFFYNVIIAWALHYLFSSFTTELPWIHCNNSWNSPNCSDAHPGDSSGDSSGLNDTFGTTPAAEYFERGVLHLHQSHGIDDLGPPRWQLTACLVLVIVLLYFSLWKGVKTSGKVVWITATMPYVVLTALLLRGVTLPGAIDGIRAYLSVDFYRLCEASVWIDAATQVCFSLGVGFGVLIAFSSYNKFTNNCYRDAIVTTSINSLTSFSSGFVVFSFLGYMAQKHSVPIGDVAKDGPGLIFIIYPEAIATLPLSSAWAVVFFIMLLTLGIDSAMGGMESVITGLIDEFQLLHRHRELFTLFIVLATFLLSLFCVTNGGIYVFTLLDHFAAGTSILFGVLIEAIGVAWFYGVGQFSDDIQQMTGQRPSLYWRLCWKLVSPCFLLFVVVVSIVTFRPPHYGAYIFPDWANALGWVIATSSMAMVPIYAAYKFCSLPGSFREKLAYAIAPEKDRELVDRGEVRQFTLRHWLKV

Row | SMILES | Ki [1] | Ratio Ki (Homo sapiens [2]) | logD [3] | Ratio Ki (Homo sapiens [4]) | Ki [5] | Ki [6]
1 | COc1ccccc1O[C@@H](c1ccccc1)[C@@H]1CNCCO1 | > 2 µM | 195 |  |  |  | 
2 | Cc1ccccc1S[C@@H](c1ccccc1)[C@@H]1CNCCO1 | 0.275 µM | 49 | 2.47 | 917 | 0.0148 µM | 0.0003 µM
3 | Cc1ccccc1O[C@@H](c1ccccc1)[C@@H]1CNCCO1 | 0.327 µM | 92 | 2.04 | 321 | 0.093 µM | 0.00102 µM

From ChEMBL document CHEMBL1139340, “Synthesis, radiosynthesis, and biological evaluation of carbon-11 and fluorine-18 labeled reboxetine analogues: potential positron emission tomography radioligands for in vivo imaging of the norepinephrine transporter” (J Med Chem, 2009)
